ChEMBL document CHEMBL3352689 (J Med Chem, 2014)

Key:
Collagenase 3 = Collagenase 3 (Homo sapiens, UniProt P45452); assay: Inhibition of human recombinant MMP13 using Cy3-PLGLK(Cy5Q)AR-NH2 as substrate after 40 mins by spectrofluorimetry
Rattus norvegicus [1] = assay: Intrinsic clearance in iv dosed rat; type: ADME, organism-based; conditions: in vivo
Liver microsome [2] = assay: Metabolic stability in rat liver microsomes; type: ADME
Summary of the method: (§1)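 The free acid was incubated with hepatic microsomes of each species. Stability is reported as clearance in μL/min/mg microsomal protein.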

[3] = Oral bioavailability in dog at 10 mg/kg; type: ADME, organism-based, Canis lupus familiaris; conditions: in vivo
Summary of the method: (§2)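 Three male animals per species. The sodium salt was given as a single oral dose in 0.5% methyl cellulose. Plasma Tmax, Cmax, AUC and oral bioavailability were derived.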

Oryctolagus cuniculus = assay: Oral bioavailability in rabbit assessed as 4-[2-({6-Fluoro-2-[({[3-(methyloxy)phenyl]methyl}amino)-carbonyl]-4-oxo-3,4-dihydroquinazolin-5-yl}oxy)ethyl]-benzoic acid at 1 mg/kg; type: ADME, organism-based; conditions: in vivo
Summary of the method: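 Rabbits, three males, received the free-acid form orally in 0.5% methyl cellulose at 1 mg/kg. Oral bioavailability was calculated.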

[4] = Tmax in rat at 10 mg/kg, po; type: ADME, organism-based; set-up: dose 10 mg/kg, route oral; conditions: in vivo; summary of the method: as §2
[5] = Total clearance in guinea pig at 1 mg/kg, iv; type: ADME, organism-based, Cavia porcellus; set-up: dose 1 mg/kg, route intravenous; conditions: in vivo
Summary of the method: (§3)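 Three male animals per species. Dosing was intravenous, with the compound in DMA/PEG400 or DMSO. Steady-state volume of distribution and total body clearance were derived from plasma levels.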

Macaca fascicularis [6] = assay: AUC in monkey at 1 mg/kg, po; conditions: cynomolgus monkey, plasma
Cavia porcellus = assay: Oral bioavailability in guinea pig assessed as 4-[2-({6-Fluoro-2-[({[3-(methyloxy)phenyl]methyl}amino)-carbonyl]-4-oxo-3,4-dihydroquinazolin-5-yl}oxy)ethyl]-benzoic acid at 3 mg/kg; type: ADME, organism-based; conditions: in vivo
Summary of the method: (§4)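 The free-acid form was dosed orally in 0.5% methyl cellulose at 3 mg/kg to three male animals. Oral bioavailability was calculated.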

Rattus norvegicus [7] = assay: Toxicity in rat at 200 mg/kg/day; type: organism-based; conditions: in vivo
[8] = AUC in rat at 10 mg/kg, po; type: ADME, organism-based; set-up: dose 10 mg/kg, route oral; conditions: plasma; summary of the method: as §2
[9] = Oral bioavailability in guinea pig at 3 mg/kg; type: ADME, organism-based, Cavia porcellus; conditions: in vivo; summary of the method: as §2
[10] = Tmax in dog at 10 mg/kg, po; type: ADME, organism-based, Canis lupus familiaris; set-up: dose 10 mg/kg, route oral; conditions: in vivo; summary of the method: as §2
Macaca fascicularis [11] = assay: Volume of distribution at steady state in monkey at 1 mg/kg, iv; conditions: cynomolgus monkey, in vivo, read-out: Vdss
[12] = Volume of distribution at steady state in guinea pig at 1 mg/kg, iv; type: ADME, organism-based, Cavia porcellus; set-up: dose 1 mg/kg, route intravenous; conditions: in vivo, read-out: Vdss; summary of the method: as §3
Macaca fascicularis [13] = assay: Oral bioavailability in monkey at 1 mg/kg; conditions: cynomolgus monkey, in vivo
[14] = AUC in rabbit at 10 mg/kg, po; type: ADME, organism-based, Oryctolagus cuniculus; set-up: dose 10 mg/kg, route oral; conditions: plasma; summary of the method: as §2
[15] = Cmax in guinea pig at 3 mg/kg, po; type: ADME, organism-based, Cavia porcellus; set-up: dose 3 mg/kg, route oral; conditions: in vivo; summary of the method: as §2
[16] = Total clearance in dog at 1 mg/kg, iv; type: ADME, organism-based, Canis lupus familiaris; set-up: dose 1 mg/kg, route intravenous; conditions: in vivo; summary of the method: as §3
Liver = assay: Metabolic stability in guinea pig liver microsomes; type: ADME, Cavia porcellus; summary of the method: as §1
[17] = Cmax in rabbit at 10 mg/kg, po; type: ADME, organism-based, Oryctolagus cuniculus; set-up: dose 10 mg/kg, route oral; conditions: in vivo; summary of the method: as §2
Canis familiaris = assay: Oral bioavailability in dog assessed as 4-[2-({6-Fluoro-2-[({[3-(methyloxy)phenyl]methyl}amino)-carbonyl]-4-oxo-3,4-dihydroquinazolin-5-yl}oxy)ethyl]-benzoic acid at 3 mg/kg; type: ADME, organism-based, Canis lupus familiaris; conditions: in vivo; summary of the method: as §4
Liver microsome [18] = assay: Metabolic stability in human liver microsomes; type: ADME; summary of the method: as §1
Macaca fascicularis [19] = assay: Tmax in monkey at 1 mg/kg, po; conditions: cynomolgus monkey, in vivo
Macaca fascicularis [20] = assay: Total clearance in monkey at 1 mg/kg, iv; conditions: cynomolgus monkey, in vivo
[21] = Volume of distribution at steady state in dog at 1 mg/kg, iv; type: ADME, organism-based, Canis lupus familiaris; set-up: dose 1 mg/kg, route intravenous; conditions: in vivo, read-out: Vdss; summary of the method: as §3
[22] = Oral bioavailability in rabbit at 10 mg/kg; type: ADME, organism-based, Oryctolagus cuniculus; conditions: in vivo; summary of the method: as §2
[23] = Volume of distribution at steady state in rat at 1 mg/kg, iv; type: ADME, organism-based; set-up: dose 1 mg/kg, route intravenous; conditions: in vivo, read-out: Vdss; summary of the method: as §3
[24] = AUC in dog at 10 mg/kg, po; type: ADME, organism-based, Canis lupus familiaris; set-up: dose 10 mg/kg, route oral; conditions: plasma; summary of the method: as §2
[25] = Oral bioavailability in rat at 10 mg/kg; type: ADME, organism-based; conditions: in vivo; summary of the method: as §2
[26] = Cmax in rat at 10 mg/kg, po; type: ADME, organism-based; set-up: dose 10 mg/kg, route oral; conditions: in vivo; summary of the method: as §2
[27] = Total clearance in rat at 1 mg/kg, iv; type: ADME, organism-based; set-up: dose 1 mg/kg, route intravenous; conditions: in vivo; summary of the method: as §3
[28] = Metabolic stability in rabbit liver microsomes; type: ADME, Oryctolagus cuniculus; summary of the method: as §1
[29] = Tmax in rabbit at 10 mg/kg, po; type: ADME, organism-based, Oryctolagus cuniculus; set-up: dose 10 mg/kg, route oral; conditions: in vivo; summary of the method: as §2
Rattus norvegicus [30] = assay: Oral bioavailability in rat assessed as 4-[2-({6-Fluoro-2-[({[3-(methyloxy)phenyl]methyl}amino)-carbonyl]-4-oxo-3,4-dihydroquinazolin-5-yl}oxy)ethyl]-benzoic acid at 3 mg/kg; type: ADME, organism-based; conditions: in vivo; summary of the method: as §4
Macaca fascicularis [31] = assay: Cmax in monkey at 1 mg/kg, po; conditions: cynomolgus monkey, in vivo
Macaca fascicularis [32] = assay: Oral bioavailability in monkey assessed as 4-[2-({6-Fluoro-2-[({[3-(methyloxy)phenyl]methyl}amino)-carbonyl]-4-oxo-3,4-dihydroquinazolin-5-yl}oxy)ethyl]-benzoic acid at 3 mg/kg; conditions: cynomolgus monkey, in vivo
[33] = Metabolic stability in cynomolgus monkey liver microsomes
[34] = AUC in guinea pig at 3 mg/kg, po; type: ADME, organism-based, Cavia porcellus; set-up: dose 3 mg/kg, route oral; conditions: plasma; summary of the method: as §2
[35] = Tmax in guinea pig at 3 mg/kg, po; type: ADME, organism-based, Cavia porcellus; set-up: dose 3 mg/kg, route oral; conditions: in vivo; summary of the method: as §2
[36] = Total clearance in rabbit at 0.1 mg/kg, iv; conditions: in vivo
[37] = Volume of distribution at steady state in rabbit at 0.1 mg/kg, iv; conditions: in vivo, read-out: Vdss
[38] = Cmax in dog at 10 mg/kg, po; type: ADME, organism-based, Canis lupus familiaris; set-up: dose 10 mg/kg, route oral; conditions: in vivo; summary of the method: as §2

COc1cccc(CNC(=O)c2nc3ccc(F)cc3c(=O)[nH]2)c1
IC50 (Collagenase 3): 11 nM

COc1cccc(CNC(=O)c2nc3ccc(C(F)(F)F)cc3c(=O)[nH]2)c1
IC50 (Collagenase 3): 97 nM

COc1cccc(CNC(=O)c2nc3ccc(OC)cc3c(=O)[nH]2)c1
IC50 (Collagenase 3): 4 nM

CCOc1ccc2nc(C(=O)NCc3cccc(OC)c3)[nH]c(=O)c2c1
IC50 (Collagenase 3): 2.4 nM

COc1cccc(CNC(=O)c2nc3ccc(OC(F)(F)F)cc3c(=O)[nH]2)c1
IC50 (Collagenase 3): 27 nM

COc1cccc(CNC(=O)c2nc3ccc(OCc4ccccc4)cc3c(=O)[nH]2)c1
IC50 (Collagenase 3): 110 nM

COc1cccc(CNC(=O)c2nc3ccc(SC)cc3c(=O)[nH]2)c1
IC50 (Collagenase 3): 1.8 nM

COc1cccc(CNC(=O)c2nc3ccc(S(C)(=O)=O)cc3c(=O)[nH]2)c1
IC50 (Collagenase 3): 23 nM

COc1cccc(CNC(=O)c2nc3ccc(-c4ccccc4)cc3c(=O)[nH]2)c1
IC50 (Collagenase 3): 9.8 nM

COc1cccc(CNC(=O)c2nc3ccc(C#N)cc3c(=O)[nH]2)c1
IC50 (Collagenase 3): 6.3 nM

COc1cccc(CNC(=O)c2nc3cc(OC)ccc3c(=O)[nH]2)c1
IC50 (Collagenase 3): 2200 nM

COc1cccc(CNC(=O)c2nc3c(OC)cccc3c(=O)[nH]2)c1
IC50 (Collagenase 3): > 10000 nM

COc1cccc(CNC(=O)c2nc3cccc(F)c3c(=O)[nH]2)c1
IC50 (Collagenase 3): 5 nM

COc1cccc(CNC(=O)c2nc3cccc(OC)c3c(=O)[nH]2)c1
IC50 (Collagenase 3): 25 nM

COc1cccc(CNC(=O)c2nc3cccc(C#N)c3c(=O)[nH]2)c1
IC50 (Collagenase 3): 8.6 nM

COc1cccc(CNC(=O)c2nc3cccc(-c4ccccc4)c3c(=O)[nH]2)c1
IC50 (Collagenase 3): 2.2 nM

COc1cccc(CNC(=O)c2nc3cccc(Oc4ccccc4)c3c(=O)[nH]2)c1
IC50 (Collagenase 3): 0.53 nM

COc1cccc(CNC(=O)c2nc3cccc(OCc4ccccc4)c3c(=O)[nH]2)c1
IC50 (Collagenase 3): 0.31 nM

COc1cccc(CNC(=O)c2nc3cccc(OCCc4ccccc4)c3c(=O)[nH]2)c1
CL (Rattus norvegicus [1]): 28.3 mL/min/kg | Microsomal clearance (Liver microsome [2]): 170 µL/min/mg | IC50 (Collagenase 3): 0.69 nM

COc1cccc(CNC(=O)c2nc3cccc(OCCCc4ccccc4)c3c(=O)[nH]2)c1
IC50 (Collagenase 3): 0.52 nM

COc1cccc(CNC(=O)c2nc3cccc(OCCOCc4ccccc4)c3c(=O)[nH]2)c1
IC50 (Collagenase 3): 1.6 nM

COc1cccc(CNC(=O)c2nc3cccc(NCCc4ccccc4)c3c(=O)[nH]2)c1
IC50 (Collagenase 3): 4.3 nM

COc1cccc(CNC(=O)c2nc3cccc(SCCc4ccccc4)c3c(=O)[nH]2)c1
IC50 (Collagenase 3): 9.7 nM

COc1cccc(CNC(=O)c2nc3cccc(CCCc4ccccc4)c3c(=O)[nH]2)c1
IC50 (Collagenase 3): 2.9 nM

COc1cccc(CNC(=O)c2nc3cccc(COCc4ccccc4)c3c(=O)[nH]2)c1
IC50 (Collagenase 3): 1.7 nM

COc1cccc(CNC(=O)c2nc3cccc(CN(C)Cc4ccccc4)c3c(=O)[nH]2)c1
IC50 (Collagenase 3): 16 nM

COc1cccc(CNC(=O)c2nc3cccc(CC(=O)Nc4ccccc4)c3c(=O)[nH]2)c1
IC50 (Collagenase 3): 0.16 nM

COc1cccc(CNC(=O)c2nc3cccc(OCCC4CCCCC4)c3c(=O)[nH]2)c1
IC50 (Collagenase 3): 0.99 nM

COc1cccc(CNC(=O)c2nc3cccc(OCCN4CCCCC4)c3c(=O)[nH]2)c1
IC50 (Collagenase 3): 34 nM

COc1cccc(CNC(=O)c2nc3ccc(F)c(OCCc4ccccc4)c3c(=O)[nH]2)c1
CL (Rattus norvegicus [1]): 17 mL/min/kg | Microsomal clearance (Liver microsome [2]): 150 µL/min/mg | IC50 (Collagenase 3): 0.04 nM

COc1cccc(CNC(=O)c2nc3ccc(F)c(OCCc4ccc(F)cc4)c3c(=O)[nH]2)c1
CL (Rattus norvegicus [1]): 28.3 mL/min/kg | Microsomal clearance (Liver microsome [2]): 180 µL/min/mg | IC50 (Collagenase 3): 0.15 nM

COc1cccc(CNC(=O)c2nc3ccc(F)c(OCCc4ccc(N)cc4)c3c(=O)[nH]2)c1
CL (Rattus norvegicus [1]): 233 mL/min/kg | Microsomal clearance (Liver microsome [2]): 140 µL/min/mg | IC50 (Collagenase 3): 0.03 nM

COc1cccc(CNC(=O)c2nc3ccc(F)c(OCCc4ccc(C(=O)[O-])cc4)c3c(=O)[nH]2)c1.[Na+]
bioavailability [3]: 58% | F (Oryctolagus cuniculus): 11% | Tmax [4]: 0.25 h | clearance [5]: 26.9 mL/min/kg | AUC (Macaca fascicularis [6]): 456 ng·h/mL | F (Cavia porcellus): 6.3% | Activity (Rattus norvegicus [7]): Non-toxic | AUC [8]: 1600 ng·h/mL | bioavailability [9]: 74% | Tmax [10]: 1.7 h | Vd (Macaca fascicularis [11]): 7.03 L/kg | Vd [12]: 5.39 L/kg | bioavailability (Macaca fascicularis [13]): 45% | AUC [14]: 15700 ng·h/mL | Cmax [15]: 439 ng/mL | clearance [16]: 3.08 mL/min/kg | Stability (Liver): 1 µL/min/mg | Cmax [17]: 2290 ng/mL | F (Canis familiaris): 3% | Stability (Liver microsome [18]): 3 µL/min/mg | Tmax (Macaca fascicularis [19]): 2.8 h | clearance (Macaca fascicularis [20]): 20.9 mL/min/kg | Vd [21]: 0.731 L/kg | bioavailability [22]: 35% | Vd [23]: 0.995 L/kg | AUC [24]: 31800 ng·h/mL | bioavailability [25]: 23% | Cmax [26]: 439 ng/mL | clearance [27]: 34.6 mL/min/kg | Stability [28]: 3 µL/min/mg | Tmax [29]: 1.8 h | F (Rattus norvegicus [30]): 4.9% | Cmax (Macaca fascicularis [31]): 45 ng/mL | F (Macaca fascicularis [32]): 1.5% | Stability [33]: 2 µL/min/mg | AUC [34]: 1410 ng·h/mL | Tmax [35]: 0.5 h | clearance [36]: 3.7 mL/min/kg | Vd [37]: 1.14 L/kg | Cmax [38]: 3870 ng/mL
